# From ChEMBL document CHEMBL1121429, “Soft drugs. 1. Labile quaternary ammonium salts as soft antimicrobials” (J Med Chem, 1980)
# Key:
# Type in all cases: functional
# Streptococcus pyogenes [1] = assay: Sterilization time for contact germicidal efficiency (CGE) of salt was tested against at Streptococcus pyogenes at pH 7.0, concentration 1010.9 ppm
# In short: (§1)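 Streptococcus pyogenes ATCC 19615 overnight culture, 5 × 10^6 cfu/mL; 0.2 mL into 5 mL test solution of salt in buffer, left 30 min at room temperature beforehand. At timed intervals (0.5 to 30 min), a 3-mm loop was transferred to sterile nutrient broth and incubated at 37 °C for 7 days. Sterilization time is the shortest interval without growth; buffer-only and viability controls were run.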
# Streptococcus pyogenes [2] = assay: Sterilization time for contact germicidal efficiency (CGE) of salt was tested against at Streptococcus pyogenes at pH 7.0, concentration 896.0 ppm; in short: as §1
# Pseudomonas aeruginosa [3] = assay: Sterilization time for contact germicidal efficiency (CGE) of salt was tested against at Pseudomonas aeruginosa at pH 7.0, concentration 1010 ppm
# In short: (§2)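 Test solutions of the quaternary salt in buffer stood 30 min at room temperature. 0.2 mL of overnight broth culture was added to 5 mL of solution. Inocula: S. aureus ATCC 6538 6-8 × 10^6 cfu/mL, P. aeruginosa ATCC 9027 12-13 × 10^6/mL, S. pyogenes ATCC 19615 5 × 10^6 cfu/mL. At 0.5-30 min intervals a loop was subcultured into nutrient broth and incubated 7 days at 37 °C. Sterilization time is the first interval giving no growth.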
# Staphylococcus aureus [4] = assay: Sterilization time for contact germicidal efficiency (CGE) of salt was tested against at Staphylococcus aureus at pH 7.0, concentration 1010 ppm
# In short: (§3)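 Staphylococcus aureus ATCC 6538, overnight broth culture at 6-8 × 10^6 cfu/mL; 0.2 mL inoculated into 5 mL of buffered quaternary salt solution pre-held 30 min at room temperature. Loop subcultures (3 mm) taken at 0.5-30 min intervals into nutrient broth, incubated at 37 °C for 7 days and read daily. The endpoint is the earliest time giving a growth-free subculture.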
# Staphylococcus aureus [5] = assay: Sterilization time for contact germicidal efficiency (CGE) of salt was tested against Staphylococcus aureus at pH 7.0, concentration 896.0 ppm; in short: as §2
# Pseudomonas aeruginosa [6] = assay: Sterilization time for contact germicidal efficiency (CGE) of salt was tested against at Pseudomonas aeruginosa at pH 6.0, concentration 1016 ppm; in short: as §2
# Pseudomonas aeruginosa [7] = assay: Sterilization time for contact germicidal efficiency (CGE) of salt was tested against at Pseudomonas aeruginosa at pH 8.0, concentration 1013 ppm
# In short: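 Pseudomonas aeruginosa ATCC 9027 overnight broth culture (12-13 × 10^6 organisms/mL); 0.2 mL added to 5 mL buffered salt solution held 30 min at room temperature. At intervals from 0.5 to 30 min, a 3-mm loop was subcultured into nutrient broth and incubated at 37 °C for 7 days. Sterilization time is the shortest interval whose subculture gave no growth.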
# Staphylococcus aureus [8] = assay: Sterilization time for contact germicidal efficiency (CGE) of salt was tested against at Staphylococcus aureus at pH 8.0, concentration 1013 ppm; in short: as §3
# Streptococcus pyogenes [9] = assay: Sterilization time for contact germicidal efficiency (CGE) of salt was tested against at Streptococcus pyogenes at pH 6.0, concentration 1016 ppm; in short: as §1
# Streptococcus pyogenes [10] = assay: Sterilization time for contact germicidal efficiency (CGE) of salt was tested against at Streptococcus pyogenes at pH 8.0, concentration 1013 ppm; in short: as §1
# Staphylococcus aureus [11] = assay: Sterilization time for contact germicidal efficiency (CGE) of salt was tested against Staphylococcus aureus at pH 7.0, concentration 1010.9 ppm; in short: as §2
# Pseudomonas aeruginosa [12] = assay: Sterilization time for contact germicidal efficiency (CGE) of salt was tested against at Pseudomonas aeruginosa at pH 7.0, concentration 896.0 ppm; in short: as §2
# Pseudomonas aeruginosa [13] = assay: Minimum inhibitory concentration of salt was tested against Pseudomonas aeruginosa at 0.1 M NaH2PO4 adjusted to pH 7.0
# Staphylococcus aureus [14] = assay: Sterilization time for contact germicidal efficiency (CGE) of salt was tested against at Staphylococcus aureus at pH 6.0, concentration 1016 ppm; in short: as §3
# Pseudomonas aeruginosa [15] = assay: Sterilization time for contact germicidal efficiency (CGE) of salt was tested against at Pseudomonas aeruginosa at pH 7.0, concentration 1010.9 ppm; in short: as §2
# Streptococcus pyogenes [16] = assay: Sterilization time for contact germicidal efficiency (CGE) of salt was tested against at Streptococcus pyogenes at pH 7.0, concentration 1010 ppm; in short: as §1
# Streptococcus pyogenes [17] = assay: Minimum inhibitory concentration of salt was tested against Streptococcus pyogenes aureus at 0.1 M NaH2PO4 adjusted to pH 7.0
# Streptococcus pyogenes [18] = assay: Sterilization time for contact germicidal efficiency (CGE) of salt was tested against at Streptococcus pyogenes at pH 8.0, concentration 1008 ppm
# Staphylococcus aureus [19] = assay: Sterilization time for contact germicidal efficiency (CGE) of salt was tested against Staphylococcus aureus at pH 7.0, concentration 1026 ppm
# Streptococcus pyogenes [20] = assay: Sterilization time for contact germicidal efficiency (CGE) of salt was tested against at Streptococcus pyogenes at pH 6.0, concentration 1009 ppm
# Staphylococcus aureus [21] = assay: Sterilization time for contact germicidal efficiency (CGE) of salt was tested against at Staphylococcus aureus at pH 7.0, concentration 1026 ppm
# Pseudomonas aeruginosa [22] = assay: Sterilization time for contact germicidal efficiency (CGE) of salt was tested against at Pseudomonas aeruginosa at pH 7.0, concentration 1026 ppm
# Pseudomonas aeruginosa [23] = assay: Sterilization time for contact germicidal efficiency (CGE) of salt was tested against at Pseudomonas aeruginosa at pH 6.0, concentration 1009 ppm
# Staphylococcus aureus [24] = assay: Minimum inhibitory concentration of salt was tested against Staphylococcus aureus aureus at 0.1 M NaH2PO4 adjusted to pH 7.0
# In short: (§4)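 Bacteria grown 18-20 h at 37 °C in tryptose phosphate broth, adjusted to OD650 0.01, then diluted into double-strength medium to about 2 × 10^5 viable organisms/mL. Compound in 0.1 M NaH2PO4 pH 7.0 was serially twofold diluted into sterile water and added 1:1 to the cultures. MIC read after 18-20 h at 37 °C, with viability, sterility and buffer controls.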
# Bacillus subtilis = assay: Minimum inhibitory concentration of salt was tested against Bacillus subtilis at 0.1 M NaH2PO4 adjusted to pH 7.0
# Staphylococcus aureus [25] = assay: Sterilization time for contact germicidal efficiency (CGE) of salt was tested against at Staphylococcus aureus at pH 6.0, concentration 1009 ppm
# Streptococcus pyogenes [26] = assay: Sterilization time for contact germicidal efficiency (CGE) of salt was tested against at Streptococcus pyogenes at pH 7.0, concentration 1026 ppm
# Pseudomonas aeruginosa [27] = assay: Sterilization time for contact germicidal efficiency (CGE) of salt was tested against at Pseudomonas aeruginosa at pH 8.0, concentration 1008 ppm
# Staphylococcus aureus [28] = assay: Sterilization time for contact germicidal efficiency (CGE) of salt was tested against at Staphylococcus aureus at pH 8.0, concentration 1008 ppm
# Salmonella typhimurium [29] = assay: (§5) Minimum inhibitory concentration of salt was tested against Salmonella Typhimurium […] at 0.1 M NaH2PO4 adjusted to pH 7.0; settings: Salmonella enterica
# Salmonella typhimurium [30] = assay: as §5; settings: Salmonella enterica; in short: as §4; remark: listed apart in the source
# Staphylococcus aureus [31] = assay: Sterilization time for contact germicidal efficiency (CGE) of salt was tested against Staphylococcus aureus at pH 7.0, concentration 1035.9 ppm; in short: as §2
# Streptococcus pyogenes [32] = assay: Sterilization time for contact germicidal efficiency (CGE) of salt was tested against at Streptococcus pyogenes at pH 7.0, concentration 1035.9 ppm; in short: as §1
# Pseudomonas aeruginosa [33] = assay: Sterilization time for contact germicidal efficiency (CGE) of salt was tested against at Pseudomonas aeruginosa at pH 7.0, concentration 1035.9 ppm; in short: as §2
compound,measurement,setting,value
CCCCCCCCCCCC(=O)OC[n+]1ccccc1.[Cl-],Time,Streptococcus pyogenes [1],0.5 min
same,Time,Streptococcus pyogenes [2],0.5 min
same,Time,Pseudomonas aeruginosa [3],0.5 min
same,Time,Staphylococcus aureus [4],0.5 min
same,Time,Staphylococcus aureus [5],0.5 min
same,Time,Pseudomonas aeruginosa [6],0.5 min
same,Time,Pseudomonas aeruginosa [7],2 min
same,Time,Staphylococcus aureus [8],0.5 min
same,Time,Streptococcus pyogenes [9],0.5 min
same,Time,Streptococcus pyogenes [10],7 min
same,Time,Staphylococcus aureus [11],0.5 min
same,Time,Pseudomonas aeruginosa [12],0.5 min
same,MIC,Pseudomonas aeruginosa [13],512 µg/mL
same,Time,Staphylococcus aureus [14],1 min
same,Time,Pseudomonas aeruginosa [15],0.5 min
same,Time,Streptococcus pyogenes [16],0.5 min
CCCCCCCCCCCC(=O)OC[N+]12CCN(CC1)CC2.[Cl-],MIC,Streptococcus pyogenes [17],32.8 µg/mL
same,Time,Streptococcus pyogenes [18],3 min
same,Time,Staphylococcus aureus [19],0.5 min
same,Time,Streptococcus pyogenes [20],0.5 min
same,Time,Staphylococcus aureus [21],0.5 min
same,Time,Pseudomonas aeruginosa [22],3 min
same,Time,Pseudomonas aeruginosa [23],0.5 min
same,MIC,Staphylococcus aureus [24],65.5 µg/mL
same,MIC,Bacillus subtilis,32.8 µg/mL
same,Time,Staphylococcus aureus [25],7 min
same,MIC,Pseudomonas aeruginosa [13],1050 µg/mL
same,Time,Streptococcus pyogenes [26],0.5 min
same,Time,Pseudomonas aeruginosa [27],4 min
same,Time,Staphylococcus aureus [28],0.5 min
same,MIC,Salmonella typhimurium [29],524 µg/mL
CCCCCCCC(=O)OC[n+]1ccccc1.[Cl-],MIC,Salmonella typhimurium [30],1060 µg/mL
same,Time,Staphylococcus aureus [31],>30 min
same,Time,Streptococcus pyogenes [32],>30 min
same,Time,Pseudomonas aeruginosa [33],>30 min
